Reference: ChEMBL document CHEMBL5036319, “Discovery of Novel Benzothiazepinones as Irreversible Covalent Glycogen Synthase Kinase 3β Inhibitors for the Treatment of Acute Promyelocytic Leukemia” (J Med Chem, 2021)
Calls of active or inactive are those of the source. The calls are words filed in the database; no cut-off is given here.

What was measured:
[1] = Cytotoxicity against HUVEC assessed as cell viability at 100 uM incubated for 24 hrs by CCK-8 assay relative to control; type: cell-based; conditions: human, read-out: Activity
Procedure, shortened: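 HUVEC and LO2 normal cells were cultured in RPMI-1640 or DMEM with 10% FBS at 37 °C, 5% CO2, and seeded at 3 × 10^4 cells/well. They were exposed for 24 h to graded concentrations. CCK-8 incubation was 3 h at 37 °C, with A450 read and viability expressed versus untreated control. Three independent experiments, mean ± SEM.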

[2] = Induction in caspase-mediated apoptosis in human NB-4 cells assessed as necrotic cells at 25 uM incubated for 24 hrs by Annexin V-FITC/Propidium iodide staining based flow cytometry analysis (reference value: 0.352%); type: functional
NB-4 = assay: Antitumor activity against human NB-4 cells xenografted in BALB/c nude mouse assessed as reduction in tumor mass at 15 mg/kg/day, ip administered for 2 weeks; type: functional, organism-based
Procedure, shortened: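 Female Balb/c nude mice, 4 weeks old, received 2 × 10^6 NB4 cells s.c. in the right flank. Once tumours reached about 0.5 cm diameter, mice were randomised to corn-oil vehicle or drug in corn oil (n = 5). Dosing was 15 mg/kg/d i.p. once daily for 2 weeks. Caliper volume (length × width²)/2 was taken every other day, and tumours were excised and weighed at the end.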

[3] = Induction in caspase-mediated apoptosis in human NB4-DR1 cells assessed as late apoptotic cells at 100 uM incubated for 24 hrs in presence of Z-VAD-FMK by Annexin V-FITC/propidium iodide staining based flow cytometry analysis (reference value: 2.54%); type: functional
[4] = Induction in caspase-mediated apoptosis in human NB-4 cells assessed as late apoptotic cells at 50 uM incubated for 24 hrs in presence of Z-VAD-FMK by Annexin V-FITC/propidium iodide staining based flow cytometry analysis (reference value: 1.15%); type: functional
[5] = Induction in caspase-mediated apoptosis in human NB4-DR1 cells assessed as necrotic cells at 25 uM incubated for 24 hrs by Annexin V-FITC/propidium iodide staining based flow cytometry analysis (reference value: 0.19%); type: functional
[6] = Induction in caspase-mediated apoptosis in human NB-4 cells assessed as necrotic cells at 25 uM incubated for 24 hrs in presence of Z-VAD-FMK by Annexin V-FITC/propidium iodide staining based flow cytometry analysis (reference value: 0.167%); type: functional
[7] = Induction in caspase-mediated apoptosis in human NB4-DR1 cells assessed as early apoptosis cells at 12.5 uM incubated for 24 hrs in presence of Z-VAD-FMK by Annexin V-FITC/propidium iodide staining based flow cytometry analysis (reference value: 0.875%); type: functional
[8] = Induction in caspase-mediated apoptosis in human NB-4 cells assessed as late apoptotic cells at 12.5 uM incubated for 24 hrs in presence of Z-VAD-FMK by Annexin V-FITC/propidium iodide staining based flow cytometry analysis (reference value: 1.15%); type: functional
[9] = Terminal half life in ICR mouse at 15 mg/kg, ip administered as single dose measured upto 8 hrs by LC-MS/MS analysis; type: ADME, organism-based; conditions: in vivo
Procedure, shortened: (§1)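 Male ICR mice (30 g) received a single 15 mg/kg i.p. bolus in corn oil. Orbital blood went into K3EDTA tubes at 0.08–8 h, three animals per time point (composite profile). Plasma was protein-precipitated with acetonitrile and analysed by LC–MS/MS; non-compartmental analysis.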

[10] = AUCinfinity in ICR mouse at 15 mg/kg, ip administered as single dose measured upto 8 hrs by LC-MS/MS analysis; type: ADME, organism-based; parameters: route intraperitoneal, dose 15 mg/kg, time <=8; conditions: in vivo
Procedure, shortened: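 Male ICR mice (30 g) given a single i.p. bolus of 15 mg/kg in corn oil. Blood taken by orbital collection into K3EDTA tubes at 0.08, 0.17, 0.5, 1, 2, 4 and 8 h, three animals per time point, giving a composite profile. Plasma proteins were precipitated with acetonitrile and analysed by LC-MS/MS. Parameters were derived by non-compartmental analysis.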

[11] = Induction in caspase-mediated apoptosis in human NB-4 cells assessed as early apoptotic cells at 100 uM incubated for 24 hrs by Annexin V-FITC/propidium iodide staining based flow cytometry analysis (reference value: 2.02%); type: functional
[12] = Induction in caspase-mediated apoptosis in human NB4-DR1 cells assessed as necrotic cells at 100 uM incubated for 24 hrs by Annexin V-FITC/propidium iodide staining based flow cytometry analysis (reference value: 0.19%); type: functional
Raji = assay: Cytotoxicity against human Raji cells assessed as reduction in cell viability measured after 24 hrs by CCK-8 assay; type: functional, cell-based
Procedure, shortened: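 Cells were grown in RPMI-1640 or high-glucose DMEM with 10% FBS at 37 °C, 5% CO2, and seeded at 3 × 10^4 cells/well. Exposure was 24 h across serial concentrations (0−1000 μM in the screen). […] Three independent experiments, mean ± SEM.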

[13] = target: Glycogen synthase kinase-3 beta (Homo sapiens, UniProt P49841); assay: Inhibition of recombinant human GSK-3beta using GS-2 peptide as substrate incubated for 30 mins in presence of ATP by kinase-glo luminescence assay
[14] = Induction in caspase-mediated apoptosis in human NB4-DR1 cells assessed as early apoptotic cells at 12.5 uM incubated for 24 hrs by Annexin V-FITC/propidium iodide staining based flow cytometry analysis (reference value: 1.43%); type: functional
[15] = Tmax in ICR mouse at 15 mg/kg, ip administered as single dose measured upto 8 hrs by LC-MS/MS analysis; type: ADME, organism-based; conditions: in vivo; procedure, shortened: as §1
[16] = Induction in caspase-mediated apoptosis in human NB-4 cells assessed as late apoptotic cells at 100 uM incubated for 24 hrs in presence of Z-VAD-FMK by Annexin V-FITC/propidium iodide staining based flow cytometry analysis (reference value: 1.15%); type: functional
[17] = Induction in caspase-mediated apoptosis in human NB4-DR1 cells assessed as late apoptotic cells at 25 uM incubated for 24 hrs by Annexin V-FITC/propidium iodide staining based flow cytometry analysis (reference value: 1.47%); type: functional
[18] = Induction in caspase-mediated apoptosis in human NB-4 cells assessed as viable cells at 50 uM incubated for 24 hrs by Annexin V-FITC/propidium iodide staining based flow cytometry analysis (reference value: 96.6%); type: functional; conditions: read-out: Activity
[19] = Induction in caspase-mediated apoptosis in human NB4-DR1 cells assessed as necrotic cells at 12.5 uM incubated for 24 hrs by Annexin V-FITC/propidium iodide staining based flow cytometry analysis (reference value: 0.19%); type: functional
[20] = Induction in caspase-mediated apoptosis in human NB-4 cells assessed as viable cells at 25 uM incubated for 24 hrs in presence of Z-VAD-FMK by Annexin V-FITC/propidium iodide staining based flow cytometry analysis (reference value: 96.8%); type: functional; conditions: read-out: Activity
[21] = Induction in caspase-mediated apoptosis in human NB4-DR1 cells assessed as viable cells at 50 uM incubated for 24 hrs by Annexin V-FITC/propidium iodide staining based flow cytometry analysis (reference value: 96.9%); type: functional; conditions: read-out: Activity
[22] = Induction in caspase-mediated apoptosis in human NB4-DR1 cells assessed as necrotic cells at 25 uM incubated for 24 hrs in presence of Z-VAD-FMK by Annexin V-FITC/propidium iodide staining based flow cytometry analysis (reference value: 0.223%); type: functional

Sequence of Glycogen synthase kinase-3 beta (P49841 whole entry): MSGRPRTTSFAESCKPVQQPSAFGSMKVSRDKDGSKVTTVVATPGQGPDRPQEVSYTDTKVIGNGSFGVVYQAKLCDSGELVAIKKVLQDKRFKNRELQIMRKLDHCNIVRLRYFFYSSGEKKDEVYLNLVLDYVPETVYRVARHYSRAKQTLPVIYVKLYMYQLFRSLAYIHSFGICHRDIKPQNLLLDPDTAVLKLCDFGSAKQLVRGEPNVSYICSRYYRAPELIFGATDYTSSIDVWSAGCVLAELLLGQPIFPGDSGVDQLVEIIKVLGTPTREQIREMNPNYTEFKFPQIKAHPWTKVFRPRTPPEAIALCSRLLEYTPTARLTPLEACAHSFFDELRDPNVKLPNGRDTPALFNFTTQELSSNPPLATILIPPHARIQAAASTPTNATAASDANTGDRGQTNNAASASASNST

C=CC(=O)N1C(=O)CC(c2ccc(F)cc2)Sc2ccccc21 (centres undefined)
viability at 24 h, 100 µM [1]: > 70%
Activity [2]: 11.6%
Activity (NB-4): Active
Activity [3]: 14.2%
Activity [4]: 11.7%
Activity [5]: 1.32%
Activity [6]: 1.38%
Activity [7]: 0.773%
Activity [8]: 7.39%
beta t1/2 [9]: 14.2 h
AUC [10]: 10838.33 ng·h/mL
Activity [11]: 4.21%
Activity [12]: 6.32%
IC50 (Raji): 28.4 µM
IC50 [13]: 6.6 µM
Activity [14]: 1.77%
Tmax [15]: 1 h
Activity [16]: 19.6%
Activity [17]: 14.8%
viability at 50 µM [18]: 14.2%
Activity [19]: 0.508%
viability at 25 µM [20]: 80%
viability at 50 µM [21]: 79.7%
Activity [22]: 0.485%
